Reference: ChEMBL document CHEMBL1137018 (Antimicrob Agents Chemother, 2007)

Legend:
[1] = AUC (0 to 12 hrs) in human at 400 mg, po bid on day 1 and 200 mg, po bid on day 2 and 3 measured after 3 days; type: ADME, organism-based; set-up: dose 400 mg, time < 12 hr, route oral; settings: plasma
How it was run: (§1)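 Healthy male volunteers. […] Plasma was sampled on days 3 and 30 at 0.5–12 h postdose. Samples were solid-phase extracted and assayed by LC/MS/MS (range 10 to 2,500 ng/ml). Cmax and Tmax were read directly from the data; AUC0-12 was noncompartmental.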

[2] = test system: Homo sapiens; experiment: Toxicity in human assessed as serious adverse events at 400 mg, po bid on day 1 and 200 mg, po bid on day 2 and 3 measured after 3 days; type: organism-based; settings: in vivo, 72 h
How it was run: (§2)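 Healthy male subjects were followed for adverse events throughout dosing. Vital signs and 12-lead ECGs were recorded predose and 1, 3 and 8 h after the morning voriconazole dose on days 1, 3, 11, 15, 20, 21, 25 and 30. The baseline was the mean of triplicate day-1 predose ECGs. Safety data were summarized descriptively.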

[3] = Cmax in human at 400 mg, po bid on day 1 and 200 mg, po bid on day 2 and 3 followed by 7 days of washout period then treated with ritonavir 400 mg, po for 10 days followed by 200 mg, po of drug coadministered with 400 mg, po ritonavir till day 30; type: ADME, organism-based; set-up: dose 400 mg, route oral; settings: in vivo; how it was run: as §1
[4] = test system: Homo sapiens; experiment: Decrease in Cmax of ritonavir in human at 400 mg, po bid on day 1 and 200 mg, po bid on day 2 and 3 followed by 7 days of washout period then treated with ritonavir 100 mg, po for 10 days followed by 200 mg, po of drug coadministered with ritonavir 100 mg, po till day 30; type: ADME, organism-based; settings: in vivo
[5] = test system: Homo sapiens; experiment: Toxicity in human assessed as mortality at 400 mg, po bid on day 1 and 200 mg, po bid on day 2 and 3 followed by 7 days of washout period then treated with ritonavir 400 mg, po for 10 days followed by 200 mg, po of drug coadministered with ritonavir 400 mg, po till day 30; type: organism-based; settings: in vivo; how it was run: as §2
[6] = Tmax in human at 400 mg, po bid on day 1 and 200 mg, po bid on day 2 and 3 followed by 7 days of washout period then treated with ritonavir 400 mg, po for 10 days followed by 200 mg, po of drug coadministered with 400 mg, po ritonavir till day 30; type: ADME, organism-based; settings: in vivo; how it was run: as §1
[7] = test system: Homo sapiens; experiment: Toxicity in human assessed as serious adverse events at 400 mg, po bid on day 1 and 200 mg, po bid on day 2 and 3 followed by 7 days of washout period then treated with ritonavir 100 mg, po for 10 days followed by 200 mg, po of drug coadministered with ritonavir 100 mg, po till day 30; type: organism-based; settings: in vivo; how it was run: as §2
[8] = Tmax in human at 400 mg, po bid on day 1 and 200 mg, po bid on day 2 and 3 followed by 7 days of washout period then treated with ritonavir 100 mg, po for 10 days followed by 200 mg, po of drug coadministered with 100 mg, po ritonavir till day 30; type: ADME, organism-based; settings: in vivo; how it was run: as §1
[9] = AUC (0 to 12 hrs) in human at 400 mg, po bid on day 1 and 200 mg, po bid on day 2 and 3 followed by 7 days of washout period then treated with ritonavir 100 mg, po for 10 days followed by 200 mg, po of drug coadministered with 100 mg, po ritonavir till day 30; type: ADME, organism-based; set-up: time < 12 hr, dose 400 mg, route oral; settings: plasma; how it was run: as §1
[10] = test system: Homo sapiens; experiment: Toxicity in human assessed as mortality at 400 mg, po bid on day 1 and 200 mg, po bid on day 2 and 3 measured after 3 days; type: organism-based; settings: in vivo, 72 h; how it was run: as §2
[11] = Tmax in human at 400 mg, po bid on day 1 and 200 mg, po bid on day 2 and 3 measured after 3 days; type: ADME, organism-based; settings: in vivo; how it was run: as §1
[12] = Cmax in human at 400 mg, po bid on day 1 and 200 mg, po bid on day 2 and 3 measured after 3 days; type: ADME, organism-based; set-up: dose 400 mg, route oral; settings: in vivo; how it was run: as §1
[13] = test system: Homo sapiens; experiment: Toxicity in human assessed as serious adverse events at 400 mg, po bid on day 1 and 200 mg, po bid on day 2 and 3 followed by 7 days of washout period then treated with ritonavir 400 mg, po for 10 days followed by 200 mg, po of drug coadministered with ritonavir 400 mg, po till day 30; type: organism-based; settings: in vivo; how it was run: as §2
[14] = test system: Homo sapiens; experiment: Toxicity in human assessed as mortality at 400 mg, po bid on day 1 and 200 mg, po bid on day 2 and 3 followed by 7 days of washout period then treated with ritonavir 100 mg, po for 10 days followed by 200 mg, po of drug coadministered with ritonavir 100 mg, po till day 30; type: organism-based; settings: in vivo; how it was run: as §2
[15] = Cmax in human at 400 mg, po bid on day 1 and 200 mg, po bid on day 2 and 3 followed by 7 days of washout period then treated with ritonavir 100 mg, po for 10 days followed by 200 mg, po of drug coadministered with 100 mg, po ritonavir till day 30; type: ADME, organism-based; set-up: dose 400 mg, route oral; settings: in vivo; how it was run: as §1
[16] = AUC (0 to 12 hrs) in human at 400 mg, po bid on day 1 and 200 mg, po bid on day 2 and 3 followed by 7 days of washout period then treated with ritonavir 400 mg, po for 10 days followed by 200 mg, po of drug coadministered with 400 mg, po ritonavir till day 30; type: ADME, organism-based; set-up: time < 12 hr, dose 400 mg, route oral; settings: plasma; how it was run: as §1
[17] = Tmax in human at 400 mg, po bid from day 11 to day 20 pretreated with voriconazole 400 mg, po bid on day 1 and 200 mg, po bid on day 2 and 3 followed by washout from day 4 to day 10 followed by 400 mg, po of drug coadministered with voriconazole 200 mg, po from day 21 to day 30; type: ADME, organism-based; settings: in vivo
How it was run: (§3)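 Blood (7 ml) drawn on days 20 and 30 at 0.5–12 h postdose, centrifuged at 1,700 x g about 10 min at about 4°C, plasma stored at about –20°C. Validated LC/MS/MS assay; noncompartmental analysis, with Cmax and Tmax read directly from concentration-time data.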

[18] = Cmax in human at 100 mg, po bid from day 11 to day 20 pretreated with voriconazole 400 mg, po bid on day 1 and 200 mg, po bid on day 2 and 3 followed by washout from day 4 to day 10 followed by 100 mg, po of drug coadministered with voriconazole 200 mg, po from day 21 to day 30; type: ADME, organism-based; set-up: dose 100 mg, route oral; settings: in vivo; how it was run: as §3
[19] = Cmax in human at 400 mg, po bid from day 11 to day 20 pretreated with voriconazole 400 mg, po bid on day 1 and 200 mg, po bid on day 2 and 3 followed by washout from day 4 to day 10; type: ADME, organism-based; set-up: dose 400 mg, route oral; settings: in vivo; how it was run: as §3
[20] = Tmax in human at 400 mg, po bid from day 11 to day 20 pretreated with placebo from day 1 to day 3 followed by washout from day 4 to day 10; type: ADME, organism-based; settings: in vivo; how it was run: as §3
[21] = Cmax in human at 400 mg, po bid from day 11 to day 20 pretreated with voriconazole 400 mg, po bid on day 1 and 200 mg, po bid on day 2 and 3 followed by washout from day 4 to day 10 followed by 400 mg, po of drug coadministered with voriconazole 200 mg, po from day 21 to day 30; type: ADME, organism-based; set-up: dose 400 mg, route oral; settings: in vivo; how it was run: as §3
[22] = Cmax in human at 400 mg, po bid from day 11 to day 20 pretreated with placebo from day 1 to day 3 followed by washout from day 4 to day 10 followed by 400 mg, po of drug coadministered with placebo from day 21 to day 30; type: ADME, organism-based; set-up: dose 400 mg, route oral; settings: in vivo; how it was run: as §3
[23] = AUC (0 to 12 hrs) in human at 400 mg, po bid from day 11 to day 20 pretreated with voriconazole 400 mg, po bid on day 1 and 200 mg, po bid on day 2 and 3 followed by washout from day 4 to day 10 followed by 400 mg, po of drug coadministered with voriconazole 200 mg, po from day 21 to day 30; type: ADME, organism-based; set-up: time < 12 hr, dose 400 mg, route oral; settings: plasma; how it was run: as §3
[24] = AUC (0 to 12 hrs) in human at 400 mg, po bid from day 11 to day 20 pretreated with placebo from day 1 to day 3 followed by washout from day 4 to day 10; type: ADME, organism-based; set-up: dose 400 mg, time < 12 hr, route oral; settings: plasma; how it was run: as §3
[25] = AUC (0 to 12 hrs) in human at 400 mg, po bid from day 11 to day 20 pretreated with voriconazole 400 mg, po bid on day 1 and 200 mg, po bid on day 2 and 3 followed by washout from day 4 to day 10; type: ADME, organism-based; set-up: dose 400 mg, time < 12 hr, route oral; settings: plasma; how it was run: as §3
[26] = Tmax in human at 400 mg, po bid from day 11 to day 20 pretreated with placebo from day 1 to day 3 followed by washout from day 4 to day 10 followed by 400 mg, po of drug coadministered with placebo from day 21 to day 30; type: ADME, organism-based; settings: in vivo; how it was run: as §3
[27] = Tmax in human at 400 mg, po bid from day 11 to day 20 pretreated with voriconazole 400 mg, po bid on day 1 and 200 mg, po bid on day 2 and 3 followed by washout from day 4 to day 10; type: ADME, organism-based; settings: in vivo; how it was run: as §3
[28] = AUC (0 to 12 hrs) in human at 100 mg, po bid from day 11 to day 20 pretreated with voriconazole 400 mg, po bid on day 1 and 200 mg, po bid on day 2 and 3 followed by washout from day 4 to day 10 followed by 100 mg, po of drug coadministered with voriconazole 200 mg, po from day 21 to day 30; type: ADME, organism-based; set-up: dose 100 mg, time < 12 hr, route oral; settings: plasma; how it was run: as §3
[29] = AUC (0 to 12 hrs) in human at 400 mg, po bid from day 11 to day 20 pretreated with placebo from day 1 to day 3 followed by washout from day 4 to day 10 followed by 400 mg, po of drug coadministered with placebo from day 21 to day 30; type: ADME, organism-based; set-up: dose 400 mg, time < 12 hr, route oral; settings: plasma; how it was run: as §3
[30] = AUC (0 to 12 hrs) in human at 100 mg, po bid from day 11 to day 20 pretreated with voriconazole 400 mg, po bid on day 1 and 200 mg, po bid on day 2 and 3 followed by washout from day 4 to day 10; type: ADME, organism-based; set-up: dose 100 mg, time < 12 hr, route oral; settings: plasma; how it was run: as §3
[31] = Cmax in human at 100 mg, po bid from day 11 to day 20 pretreated with voriconazole 400 mg, po bid on day 1 and 200 mg, po bid on day 2 and 3 followed by washout from day 4 to day 10; type: ADME, organism-based; set-up: dose 100 mg, route oral; settings: in vivo; how it was run: as §3
[32] = Cmax in human at 400 mg, po bid from day 11 to day 20 pretreated with placebo from day 1 to day 3 followed by washout from day 4 to day 10; type: ADME, organism-based; set-up: dose 400 mg, route oral; settings: in vivo; how it was run: as §3
[33] = Tmax in human at 100 mg, po bid from day 11 to day 20 pretreated with voriconazole 400 mg, po bid on day 1 and 200 mg, po bid on day 2 and 3 followed by washout from day 4 to day 10; type: ADME, organism-based; settings: in vivo; how it was run: as §3
[34] = Tmax in human at 100 mg, po bid from day 11 to day 20 pretreated with voriconazole 400 mg, po bid on day 1 and 200 mg, po bid on day 2 and 3 followed by washout from day 4 to day 10 followed by 100 mg, po of drug coadministered with voriconazole 200 mg, po from day 21 to day 30; type: ADME, organism-based; settings: in vivo

SMILES: C[C@@H](c1ncncc1F)[C@](O)(Cn1cncn1)c1ccc(F)cc1F [VORICONAZOLE]
- AUC at 12 h [1]: 26500 ng·h/mL
- Activity [2]: Non-toxic
- Cmax [3]: 1220 ng/mL
- Activity [4]: Non-toxic
- Activity [5]: Non-toxic
- Tmax [6]: 1 h
- Activity [7]: Non-toxic
- Tmax [8]: 1.5 h
- AUC at 12 h [9]: 19500 ng·h/mL
- Activity [10]: Non-toxic
- Tmax [11]: 1.5 h
- Cmax [12]: 3360 ng/mL
- Activity [13]: Non-toxic
- Activity [14]: Non-toxic
- Cmax [15]: 2810 ng/mL
- AUC at 12 h [16]: 4250 ng·h/mL

SMILES: CC(C)c1nc(CN(C)C(=O)N[C@H](C(=O)N[C@@H](Cc2ccccc2)C[C@H](O)[C@H](Cc2ccccc2)NC(=O)OCc2cncs2)C(C)C)cs1 [RITONAVIR]
- Tmax [17]: 1 h
- Cmax [18]: 992 ng/mL
- Cmax [19]: 10700 ng/mL
- Tmax [20]: 1 h
- Cmax [21]: 10400 ng/mL
- Cmax [22]: 10200 ng/mL
- AUC at 12 h [23]: 65900 ng·h/mL
- AUC at 12 h [24]: 65300 ng·h/mL
- AUC at 12 h [25]: 68000 ng·h/mL
- Tmax [26]: 1 h
- Tmax [27]: 1.5 h
- AUC at 12 h [28]: 6430 ng·h/mL
- AUC at 12 h [29]: 58400 ng·h/mL
- AUC at 12 h [30]: 7810 ng·h/mL
- Cmax [31]: 1410 ng/mL
- Cmax [32]: 10500 ng/mL
- Tmax [33]: 1 h
- Tmax [34]: 3 h
